# Measurements: ChEMBL document CHEMBL1817664, “Modulation of cell differentiation, proliferation, and tumor growth by dihydrobenzyloxopyrimidine non-nucleoside reverse transcriptase inhibitors” (2011)
# The source made the active and inactive calls. No cut-off for these calls is given here.
# Columns and labels:
# A-375 [1] = test: Antiproliferative activity against human A375 cells assessed as cell growth at 25 uM after 96 hrs by trypan blue assay; format: functional; conditions: A-375, 96 h, read-out: Activity
# How it was run: (§1)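 A375 melanoma cells grown in DMEM with 10% FCS at 37 °C, 5% CO2; compounds added in DMSO after 56 h (DMSO 0.005% final for controls). Medium with drug renewed every 48 h. After 96 h, cells harvested and Coulter-counted, with trypan blue exclusion for viability. Counts given as % of DMSO controls; data pooled from three experiments.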
# A-375 [2] = test: Induction of human A375 cell differentiation assessed as formation of vimentin intermediate filament at 20 uM after 96 hrs by immunofluorescence analysis; format: functional, cell-based
# How it was run: (§2)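 A375 cells cultured 96 h with drug, then fixed in 4% paraformaldehyde for 10 min and permeabilized in 0.2% Triton X-100/PBS for 5 min. Immunostained for tubulin and vimentin, nuclei counterstained with DAPI.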
# A-375 [3] = test: Antitumor activity against human A375 cells xenografted in athymic nude Harlan mouse assessed as reduced tumor growth at 20 mg/kg, ip administered daily 5 days pre week measured every other day
# A-375 [4] = test: Induction of morphological differentiation in human A375 cells assessed as dentritic-like extension at 5 to 10 uM after 96 hrs by phase contrast microscopy
# A-375 [5] = test: Induction of apoptosis in human A375 cells seeded as low density at 20 uM after 96 hrs by propidium iodide staining-based FACS analysis
# A-375 [6] = test: Induction of apoptosis in human A375 cells seeded as high density at 20 uM after 96 hrs by propidium iodide staining-based FACS analysis
# A-375 [7] = test: Induction of human A375 cell differentiation assessed as microtubule reorganization at 20 uM after 96 hrs by immunofluorescence analysis; format: functional, cell-based; how it was run: as §2
# A-375 [8] = test: Antiproliferative activity against human A375 cells at 20 uM after 96 hrs by trypan blue assay; format: functional
# How it was run: (§3)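 A375 cells plated at (20-50) × 10^3 per 35 mm dish in DMEM/10% FCS. Drug in DMSO added, renewed every 48 h; DMSO alone for controls. After 48 or 96 h, viable cells counted twice per sample by Coulter counter, with trypan blue check. Cells at time t divided by cells seeded, relative to DMSO control as 100%. Mean and SD: four experiments for dose series (5, 10, 20 μM, 96 h), three for time course (5 or 10 μM).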
# A-375 [9] = test: Antiproliferative activity against human A375 cells at 5 to 10 uM by trypan blue assay; format: functional, cell-based; conditions: TDE = time-dependent effect; how it was run: as §3
# A-375 [10] = test: Antiproliferative activity against human A375 cells assessed as cell growth at 15 uM after 96 hrs by trypan blue assay; format: functional; conditions: A-375, 96 h, read-out: Activity; how it was run: as §1
# A-375 [11] = test: Induction of apoptosis in human A375 cells after 96 hrs by propidium iodide staining-based FACS analysis; format: functional, cell-based
# How it was run: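 A375 cells seeded at low (100 000) or high (300 000) density per 25 cm2 flask and cultured 96 h with 20 μM compound. Harvested for biparametric FACS: DNA content by PI uptake (linear) against side scatter (log); at least 10 000 cells per sample. Apoptotic fraction given as mean and SD of three experiments.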
# A-375 [12] = test: Induction of apoptosis in human A375 cells assessed as necrotic cells at 25 uM after 96 hrs by propidium iodide staining-based FACS analysis; format: functional, cell-based
# A-375 [13] = test: Antiproliferative activity against human A375 cells after 96 hrs by trypan blue assay; format: functional, cell-based; how it was run: as §1
# A-375 [14] = test: Antiproliferative activity against human A375 cells assessed as morphological changes at 5 to 10 uM after 96 hrs by phase contrast microscopy; format: functional, cell-based
# How it was run: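 A375 cultures in DMEM/10% FCS exposed to 5, 7.5 or 10 μM drug in DMSO; DMSO-only controls. Dendritic-like extensions scored under phase-contrast or bright-field microscopy.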
# A-375 [15] = test: Antiproliferative activity against human A375 cells assessed as cell growth at 350 uM after 96 hrs by trypan blue assay; format: functional; conditions: A-375, 96 h, read-out: Activity
# How it was run: (§4)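 A375 melanoma cells were grown in DMEM with 10% FCS, 2 mM L-glutamine and penicillin/streptomycin at 37 °C in 5% CO2, and plated at (20–50) × 10^3 cells per 35 mm plate. Once adherent (56 h), compound in DMSO was added (DMSO 0.005% final), with fresh drug medium every 48 h. After 96 h, viable cells were counted twice by Coulter counter, with trypan blue exclusion. Results are % of DMSO control, pooled from three experiments.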
# A-375 [16] = test: Antiproliferative activity against human A375 cells at 350 uM after 96 hrs by trypan blue assay; format: functional; how it was run: as §4
smiles,measurement,setting,value
CCC(c1nc(SC)[nH]c(=O)c1C)c1c(F)cccc1F (stereo not drawn),growth at 25 µM,A-375 [1],40%
CCC(c1cc(O)nc(SC(C)C)n1)c1c(F)cccc1F (stereo not drawn),growth at 25 µM,A-375 [1],19%
CCC(c1nc(S)[nH]c(=O)c1C)c1c(F)cccc1F (stereo not drawn),growth at 25 µM,A-375 [1],76%
CCC(C)Sc1nc([C@H](CC)c2c(F)cccc2F)c(C)c(=O)[nH]1 (stereo partly drawn),Activity,A-375 [2],Active
same,Activity,A-375 [3],Active
same,Activity,A-375 [4],Active
same,Activity,A-375 [5],inactive
same,Activity,A-375 [6],Active
same,Activity,A-375 [7],Active
same,Activity,A-375 [8],70%
same,Activity,A-375 [9],tde
O=C1Nc2ccc(Cl)cc2[C@@](C#CC2CC2)(C(F)(F)F)O1 [EFAVIRENZ],Activity,A-375 [3],Active
same,growth at 15 µM,A-375 [10],51%
CCC(c1nc(SC2CCCC2)[nH]c(=O)c1C)c1c(F)cccc1F (stereo not drawn),growth at 25 µM,A-375 [1],5%
CCC(C)Sc1nc([C@@H](CC)c2c(F)cccc2F)c(C)c(=O)[nH]1 (stereo partly drawn),Activity,A-375 [2],Active
same,Activity,A-375 [4],Active
same,Activity,A-375 [5],inactive
same,Activity,A-375 [6],Active
same,Activity,A-375 [7],Active
same,Activity,A-375 [8],70%
same,Activity,A-375 [9],tde
CCC(c1nc(SC(C)C)[nH]c(=O)c1C)c1c(F)cccc1F (stereo not drawn),growth at 25 µM,A-375 [1],12%
CCC(C)Sc1nc(C(CC)c2c(F)cccc2F)cc(=O)[nH]1 (stereo not drawn),growth at 25 µM,A-375 [1],13%
CCC(c1cc(O)nc(SC2CCCC2)n1)c1c(F)cccc1F (stereo not drawn),growth at 25 µM,A-375 [1],22%
CCC(C)Sc1nc(C(CC)c2c(F)cccc2F)c(C)c(=O)[nH]1 (mixture of isomers),Activity,A-375 [3],Active
same,Activity,A-375 [11],Dose-dependent effect
same,Activity,A-375 [12],Active
same,Activity,A-375 [13],Dose-dependent effect
same,Activity,A-375 [14],Active
same,growth at 25 µM,A-375 [1],5%
Cc1ccnc2c1NC(=O)c1cccnc1N2C1CC1 [NEVIRAPINE],Activity,A-375 [2],Active
same,growth at 350 µM,A-375 [15],35%
same,Activity,A-375 [5],inactive
same,Activity,A-375 [16],50%
same,Activity,A-375 [6],inactive
same,Activity,A-375 [7],Active
CCC(c1cc(=O)[nH]c(S)n1)c1c(F)cccc1F (stereo not drawn),growth at 25 µM,A-375 [1],100%
CCC(c1cc(=O)[nH]c(SC)n1)c1c(F)cccc1F (stereo not drawn),growth at 25 µM,A-375 [1],13%
